Screening results as filed in PubChem.
Only some compounds are listed: those with a hit (about 1.9% of all), similar ones and a draw of the others.
Neddyl block = inhibitors of cullin neddylation, primary screen, biochemical, TR-FRET, uHTS, NAE and Ubc12 | NEDD8-conjugating enzyme Ubc12 (Homo sapiens) + NEDD8-activating enzyme E1 regulatory … | inhibition, % at 25 µM | 0.58% of 360,000 active; in the data active means inhibition above about 36%
Target sequence (P61081 whole entry, looked up): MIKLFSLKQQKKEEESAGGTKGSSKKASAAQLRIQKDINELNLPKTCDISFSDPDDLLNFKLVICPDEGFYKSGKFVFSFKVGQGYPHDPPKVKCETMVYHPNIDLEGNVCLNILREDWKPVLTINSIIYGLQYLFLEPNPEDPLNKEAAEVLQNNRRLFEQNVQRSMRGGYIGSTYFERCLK
Target sequence (Q13564 whole entry, looked up): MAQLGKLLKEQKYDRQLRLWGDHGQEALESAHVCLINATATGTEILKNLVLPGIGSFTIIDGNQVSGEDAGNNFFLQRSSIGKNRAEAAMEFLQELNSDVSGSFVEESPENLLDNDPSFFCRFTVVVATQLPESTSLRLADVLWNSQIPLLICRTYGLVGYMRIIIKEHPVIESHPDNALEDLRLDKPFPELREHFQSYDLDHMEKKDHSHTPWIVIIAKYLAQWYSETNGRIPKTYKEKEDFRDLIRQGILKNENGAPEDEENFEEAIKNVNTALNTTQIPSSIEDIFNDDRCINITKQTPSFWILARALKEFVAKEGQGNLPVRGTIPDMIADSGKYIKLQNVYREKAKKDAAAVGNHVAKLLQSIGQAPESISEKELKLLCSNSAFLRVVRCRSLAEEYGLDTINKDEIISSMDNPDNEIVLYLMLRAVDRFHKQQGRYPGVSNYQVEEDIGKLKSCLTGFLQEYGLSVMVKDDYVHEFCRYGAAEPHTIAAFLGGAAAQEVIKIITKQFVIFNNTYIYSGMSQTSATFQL
SR-BI HDL uptake = inhibitors of SR-BI mediated HDL lipid uptake, primary screen, ldlA[mSR-BI] cells, fluorescence, single point; Scavenger receptor class B member 1 (Mus musculus), Q61009; ldlA[mSR-BI] CHO cells, DiI-HDL uptake fluorescence, 3 h; inhibition, % at 12.5 µM; 0.96% of 320,000 active; AID 488896, 2010;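 active means mean replicate inhibition of at least 70% and a set share of replicates each scoring 70 or more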;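 further: 0% = median of neutral control wells and 100% = median of positive control wells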
UBC13 inh = UBC13 polyubiquitin chain formation inhibitors, primary screen, biochemical, TR-FRET, uHTS; Ubiquitin-conjugating enzyme E2 N (Homo sapiens), P61088; inhibition, % at 20 µM; 0.47% of 330,000 active; AID 485273, 2010; in the data active means inhibition above about 45%, passing the limit was not always enough
SR-BI uptake up = activators of SR-BI mediated DiI-HDL uptake, primary screen, ldlA[mSR-BI] CHO cells, DiI fluorescence; 3 h; 100 = double the neutral-control signal; activation, % at 12.5 µM; 0.096% of 320,000 active; AID 504775, 2011;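 active means mean replicate activation of at least 60% and every replicate at or above 60%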;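 further: 0% = median plate neutral-control signal and 100% = twice that signal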
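Test system: SR-BI-overexpressing, LDLR-lacking CHO cells; Medium: Ham's F12 with 0.5% BSA, HEPES 25 mM, pH 7.4; Schedule: 3 h, 37 °C; Technique: bottom-read fluorescence, 550/595 nm.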
* = called active by the depositor; x = no result shown.

SMILES	Neddyl block	SR-BI HDL uptake	UBC13 inh	SR-BI uptake up
CCN(CC)S(=O)(=O)c1ccc(N2CCCC2)c(NC(=O)C2=NN(c3ccccc3)C(=O)CC2)c1	6.7	-5.2	-5.5	5.2
CCCc1c(C(=O)N/N=C/c2c[nH]c3ccccc23)nnn1-c1nonc1N	23.1	x	x	x
COc1cccc(Nc2nc(-c3sc(NC(=O)c4ccco4)nc3C)cs2)c1	-41.2	55.3	-24.7	-55.3
CCOCC(O)CNc1ccccc1 (stereo not given)	11.5	-28.0	-13.2	28.0
CC(=O)Nc1ccc(S(=O)(=O)Nc2nc3ccccc3nc2Nc2cccc(O)c2)cc1	45.7*	x	-3.4	x
O=C(Nc1ccccc1)N1CCC(C(=O)N2CCN(c3ccccc3F)CC2)CC1	-0.8	79.8*	3.6	-79.9
CC1CCc2sc(NC(=O)c3ccc(N4C(=O)CCC4=O)cc3)c(C(N)=O)c2C1 (stereo not given)	42.8*	59.2	26.0	-59.2
CC(C)C(=O)Nc1ccccc1-c1nc2ccccc2[nH]c1=O	-15.0	-18.0	-3.3	18.0
COc1ccc(NC(=O)c2ccc3nc(-c4ccccc4)c(-c4ccccc4)nc3c2)c(OC)c1	29.6	75.7*	1.7	-75.7
CCOc1ccccc1/C=N/NC(=O)c1cccc(S(=O)(=O)N(CC)CC)c1	6.1	77.1*	7.5	-77.1
COc1ccc(N2C(=O)c3ccccc3NC23CCC(C)CC3)cc1 (stereo not given)	44.6*	-10.7	8.2	10.7
CCOc1ccc(Cl)cc1Nc1nc(NCCO)nc(N2CCCC2)n1	-24.9	28.8	37.1	-28.8
CC(C)Nc1ccc(Nc2ccnc3cc4ccccc4cc23)cc1	-52.7	77.1*	-92.6	-77.1
COc1ccnc2c1c(=O)n(Cc1ccc(Cl)cc1Cl)c(=O)n2C	-150.9	27.5	36.5	-27.5
CCn1cc(CNC(=O)c2cc(-c3cc(OC)ccc3OC)nc3ccccc23)c(C)n1	18.2	78.3*	-2.0	-78.3
CC[C@]12c3[nH]c4ccc(Cl)cc4c3CCN1C(=O)[C@@H](CC(=O)NCCC1=CCCCC1)C[C@@H]2C(=O)N1CCN(C(=O)c2ccco2)CC1	-0.9	34.4	x	-34.4
COc1cc(OC)cc(C(=O)NC(C)CNc2ccc(Cl)cc2[N+](=O)[O-])c1 (stereo not given)	-64.2	79.1*	-54.1	-79.1
COCCCNC(=O)c1cc2cc(Br)ccc2oc1=O	-15.4	-15.1	-12.7	15.1
C#CCOCCOCCOCCNc1nc(N2CCN(C(=O)[C@H](CCCCN)n3cc([C@@H](N)CO)nn3)CC2)nc(N2CCN(C(=O)[C@H](Cc3ccc(O)cc3)n3cc([C@@H](N)CC(C)C)nn3)CC2)n1	-16.5	-21.5	39.0	21.5
COc1ccccc1N1CCN(Cc2cc(=O)oc3cc(C)cc(C)c23)CC1	-3.5	x	x	x
CCOC(=O)C1=C(COC(=O)c2nc(Cl)ccc2Cl)NC(=O)NC1C (stereo not given)	11.2	-9.4	9.5	9.4
COc1ccc(NS(=O)(=O)c2cccc(C(=O)N3CCN(Cc4cc(OC)ccc4OC)CC3)c2)cc1	10.7	74.5*	5.6	-74.4
CCCC(=O)N(C1CC(C)C(C#N)(C#N)C1(C#N)C#N)N(C)C (stereo not given)	53.4*	20.0	0.5	-20.0
Cc1ccc(-c2cc(-c3ccc(Cl)cc3)c(C#N)c(N)n2)o1	48.4*	5.4	11.1	-5.4
CCC/C=C/c1ccc(CN2C(CC(C)C)C(=O)N(Cc3cn(CCOCOC)nn3)CCS2(=O)=O)cc1 (stereo not given)	-11.4	x	x	x
SMILES	Neddyl block	SR-BI HDL uptake	UBC13 inh	SR-BI uptake up
O=C(NNC(=O)c1cc2cc(Br)ccc2oc1=O)c1ccc(O)cc1O	-21.9	83.0*	-24.8	-83.0
CCN1C(=O)/C(=C2/Sc3ccc(OC)cc3N2C)SC1=Nc1cccc(O)c1	20.4	94.1*	-11.5	-94.1
CC1(c2ccccc2)NC(=O)N(CC(=O)Nc2ccc3c(c2)OCO3)C1=O (stereo not given)	0.1	5.4	-5.0	-5.4
O=C(NCc1ccccc1Cl)C1CCN(S(=O)(=O)c2ccc(N3CCCC3=O)cc2)CC1	9.7	113.8*	-6.1	x
CCOc1ccccc1C(=O)Nc1cc(Cl)ccc1O	28.0	86.0*	5.0	-86.0
CCCC[C@@H]1CNCCN1CCCc1cc(OC)c(OC)c(OC)c1	-11.9	14.7	-3.4	-14.7
CN(C)CCCNC(=O)/C(=C\c1ccc(-c2ccc(Br)cc2)o1)NC(=O)c1ccccc1	28.6	-27.5	22.5	27.5
COc1cc(-c2nc(-c3ccc(NC(=O)c4ccc(Br)o4)cc3)no2)cc(OC)c1OC	33.1	41.7	-3.5	-41.7
COc1ccc(Nc2nnc(-c3ccccc3)c3ccccc23)cc1C(=O)N1CCCCC1	x	48.1	2.4	-48.1
COc1ccccc1CNC(=O)C1CCCN(c2cnccn2)C1 (stereo not given)	27.4	5.3	-3.9	-5.3
CCn1c(O)c(/C=C2\C=Nc3ccccc32)sc1=Nc1ccccc1	-3.1	79.9*	-8.5	-79.9
CC1(C(=O)NCc2ccccc2)CSCC(=O)N1Cc1cccc(F)c1 (stereo not given)	29.0	x	x	x
Cc1c(N=Nc2c(-c3ccc([N+](=O)[O-])cc3)[nH]n(C(N)=S)c2=O)cccc1[N+](=O)[O-]	-43.0	91.8*	x	-91.7
COc1ccc(NC(=O)C(F)(F)F)cc1OC	1.2	77.8*	-4.8	-77.8
Cc1ccccc1N(CC(=O)NCCc1ccccc1)C(=O)c1csnn1	-0.7	-4.9	2.5	4.9
Cc1cccc(Nc2c([N+](=O)[O-])cc(C(=O)N3CC(=O)Nc4ccccc43)cc2[N+](=O)[O-])c1	-41.5	81.7*	-40.9	-81.6
Cc1cc(=O)oc2c(C)c(OCC(=O)N3CCN(C(=O)C4COc5ccccc5O4)CC3)ccc12 (stereo not given)	29.2	84.9*	3.6	-84.9
COc1ccc(CNC(=O)N2CCN(c3ccccc3)CC2)cc1	5.9	3.9	7.1	-3.9
COc1ccc(OC)c(CN2CCN(C(=O)c3ccc(C)c(S(=O)(=O)Nc4ccccc4OC)c3)CC2)c1	-2.0	77.4*	x	-77.4
CC(=O)c1c(C)[nH]c(C(=O)OCC(=O)Nc2cc(C(F)(F)F)ccc2N2CCOCC2)c1C	-2.4	72.2*	-3.1	-72.2
COc1cc(-c2cc(C(=O)Nc3cccc(C(C)=O)c3)c3ccccc3n2)cc(OC)c1OC	x	84.5*	6.2	-84.5
Cc1cc2cc3c(=O)[nH]c(=O)[nH]c3nc2cc1C	x	x	12.6	x
CCCCc1cc(=O)oc2c(C)c(OCC(=O)N3CCCC3)ccc12	35.1	75.8*	1.7	-75.8
CCC(=O)N1CCN(c2ccccc2NC(=O)c2ccc(-c3cccc([N+](=O)[O-])c3)o2)CC1	-9.2	75.7*	-3.3	-75.7
CN1CCN(C(=O)c2cccc(-c3cc(O)c4ncccc4c3)c2)CC1	-2.4	-9.9	17.3	2.1
COc1cc(/C=N/NC(=O)c2ccncc2)ccc1OCCN1CCCCC1	-5.2	-2.6	-8.8	2.6
